# High-throughput results deposited in PubChem by several laboratories.
# Rows were chosen to be rich in hits. Some 1.1% of all compounds tested hit in one or more screens of this group.
# SKN-1 inh: C. elegans SKN-1 inhibition; C. elegans VP596 Pgst-4::GFP/RFP ratio, acrylamide-induced, 24 h; inhibition, % at 21.8 µM; hit rate 0.49% among 360,000;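 active = interference check ratio from 0.5 to 1.5 plus GFP to RFP signal ratio inhibition reaching or exceeding a fixed threshold, cut at about 30% in these data, passing the limit was not always enough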
# GC-B act: GC-B (human) receptor activation | AID 1920062 | activation, % at 10 µM | hit rate 0.11% among 370,000 | HEK293-GC-B cells, CNP EC30, cGMP TR-FRET; 0% at EC30 CNP, 100% saturating CNP;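 active = activation at 10 µM reaching about 35% in either raw or pattern-adjusted values, limit read from the data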
# NPR1 activator: GC-A (human) enzyme activation. HEK293 GC-A cells, cGMP TR-FRET, EC30 ANP; 0% at EC30 ANP, 100% saturating ANP. activation, % at 10 µM. hit rate 0.14% among 370,000. AID 1671463; in the data active = activation above about 40%
# Target sequence (P16066 whole entry, looked up): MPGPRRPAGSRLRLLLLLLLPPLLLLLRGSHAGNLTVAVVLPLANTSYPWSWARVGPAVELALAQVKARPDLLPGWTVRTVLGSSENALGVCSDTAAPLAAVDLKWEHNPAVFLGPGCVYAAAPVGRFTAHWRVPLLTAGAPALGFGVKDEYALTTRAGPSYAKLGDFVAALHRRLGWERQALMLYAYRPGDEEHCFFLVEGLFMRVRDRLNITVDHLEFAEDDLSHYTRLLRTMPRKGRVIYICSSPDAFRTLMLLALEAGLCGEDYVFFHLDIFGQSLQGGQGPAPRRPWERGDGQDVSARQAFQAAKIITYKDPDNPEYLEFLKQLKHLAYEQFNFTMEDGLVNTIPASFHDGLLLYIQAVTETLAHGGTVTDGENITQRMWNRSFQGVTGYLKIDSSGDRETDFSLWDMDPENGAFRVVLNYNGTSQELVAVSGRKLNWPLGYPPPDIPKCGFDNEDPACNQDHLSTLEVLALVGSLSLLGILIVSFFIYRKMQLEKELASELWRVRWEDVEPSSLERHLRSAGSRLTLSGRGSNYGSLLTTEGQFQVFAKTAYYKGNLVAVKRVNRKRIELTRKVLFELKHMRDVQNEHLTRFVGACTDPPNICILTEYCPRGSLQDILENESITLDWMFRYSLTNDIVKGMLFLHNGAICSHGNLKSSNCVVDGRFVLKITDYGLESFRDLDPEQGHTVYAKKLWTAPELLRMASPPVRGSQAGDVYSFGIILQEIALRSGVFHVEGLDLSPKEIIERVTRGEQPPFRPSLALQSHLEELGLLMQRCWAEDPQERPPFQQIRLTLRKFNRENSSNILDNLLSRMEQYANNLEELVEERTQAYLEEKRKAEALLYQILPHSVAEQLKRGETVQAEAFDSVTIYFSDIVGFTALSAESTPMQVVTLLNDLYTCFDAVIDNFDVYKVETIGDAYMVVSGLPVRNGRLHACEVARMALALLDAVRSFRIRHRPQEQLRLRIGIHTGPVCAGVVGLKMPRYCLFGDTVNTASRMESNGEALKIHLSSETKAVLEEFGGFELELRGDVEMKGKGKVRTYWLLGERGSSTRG
# MT1-MMP act inh: inhibitors of human MT1-MMP activation. hit rate 0.061% among 360,000. HT1080 RFP-PRO-GFP cells, GFP/RFP ratio fluorescence, overnight; percent of plate control window, DMSO zero. GFP/RFP ratio change, % at 20 µM. P50281. AID 651647;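 active = GFP/RFP ratio change of at least 30% with cell ATP level not reduced by more than half and red fluorescence within 50% of control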
#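 Assay system – RFP-PRO-GFP reporter HT1080 cells · Compound dosing – single dose of 20 µM compound, 1% DMSO final · Incubation – overnight compound exposure at 37 °C · Measure – GFP/RFP fluorescence ratio · Benchmarks – DMSO wells and RFP-L50D-GFP cells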
# Bfl-1 A1 inh: inhibitors of the anti-apoptotic protein A1, read as caspase activation; MEF A1-2A-BIM cells, Caspase-Glo 3/7 luminescence, 3 h; percent of clofoctol response, vehicle zero; caspase activation, % (test concentration not listed); hit rate 0.066% among 330,000;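 active = over half of replicate activation scores above 10%, or exactly half above 10 with the replicate mean above 10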
# Tb MetRS inh: blocks T. brucei methionyl-tRNA synthetase activity; purified T. brucei MetRS, ATP depletion, Kinase-Glo luminescence; inhibition, % at 11.9 µM; hit rate 0.4% among 360,000;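 active = inhibition above a per-plate cutoff of the control wells' mean inhibition plus 3 SD, cut at about 5.5% in these data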
#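 Assay system: T. brucei methionyl-tRNA synthetase, purified | Medium: HEPES buffer with MgCl2, KCl, DTT, spermine, BSA, pyrophosphatase | Compound: 11.9 µM single point | Incubation: 15 min enzyme-compound preincubation, 2 h reaction, 10 min detection, 25 °C | Measured by: Kinase-Glo luciferase luminescence reporting remaining unconsumed ATP | Measure: % inhibition normalized to control-well medians | Replication: Singlicate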
# Numbers stand for hits; i = inactive; nt = not tested or not shown.
SMILES,SKN-1 inh,GC-B act,NPR1 activator,MT1-MMP act inh,Bfl-1 A1 inh,Tb MetRS inh
CC(C)C(=O)Nc1cccc(C(=O)OCC(=O)c2ccc(Cl)cc2Cl)c1,i,i,59,i,i,i
CCOc1ccc(C(=O)Nc2cc(-c3nc4ccccc4[nH]3)ccc2C)cc1[N+](=O)[O-],i,i,i,i,i,13.5
COc1ccc(Cn2c(NC(=O)c3ccccc3)nc(Cc3ccccc3)c2-c2ccccc2)cc1,nt,i,i,nt,nt,nt
Clc1ccsc1-c1ccc2ccccc2n1,90,i,i,i,i,i
C1=C(CCNc2nnnn2-c2ccccc2)CCCC1,i,i,i,i,i,i
CC(=O)NCCc1cc2cc(C)c(C)cc2[nH]c1=O,32,i,i,i,i,i
COc1ccc(/C(N)=N/OC(=O)c2ccco2)cc1,51,i,i,i,i,i
COC(=O)[C@]12C[C@H](CC(=O)N3CCSCC3)C(=O)N(Cc3cccc4ccccc34)C1=C[C@H](C1CCCC1)O[C@@H]2C,nt,i,i,nt,nt,nt
CCN1C(=O)N[C@@H](c2cccs2)C(C(=O)OC)=C1C,i,i,i,i,i,i
COCCCNC(=O)c1cn(CCOC)c(=O)c2c1c1ccccc1n2C,i,i,i,i,i,i
COC(=O)c1ccc(-c2ccc(Cl)cc2)nc1C,51,i,i,i,i,i
Cc1nc(N)c(C#N)c(-c2ccc3c(c2)OCO3)c1C,i,i,i,i,i,i
CC(C)Oc1ccc(-c2csc(N3CCC(C(N)=O)CC3)n2)cc1,nt,i,i,nt,nt,nt
COc1ccc2ccccc2c1C=NNC(=O)c1cc(-c2ccc(C)cc2)n[nH]1,nt,i,i,nt,nt,nt
CC(CCc1ccco1)NC(=O)CSc1cc(=O)n(C)c2ccccc12 (stereo not drawn),37,i,i,i,i,i
CCOCCOC(=O)COc1ccc2c(-c3ccccc3)cc(=O)oc2c1,i,i,52,i,i,i
CC(C)Cn1c(N)c(C(=O)CSc2nnnn2C)c(=O)n(C)c1=O,43,i,i,i,i,i
NS(=O)(=O)c1ccc(N=Nc2c(O)ccc3ccccc23)cc1,i,i,i,i,i,i
CC(=O)N1CCN(CC(=O)Nc2ccccc2Sc2ccc(Cl)cc2)CC1,i,i,i,i,i,i
Cc1cc(-c2cccs2)c(C#N)c(=S)[nH]1,i,i,40,i,i,i
CC(C)c1cccc(-c2ccc3c(c2)S(=O)(=O)c2cccc(C(=O)NCc4ccccc4Cl)c2C3=O)c1,i,nt,nt,i,12,i
COc1cc(-c2cc(NC=O)c3ncc(-c4ccccc4)n3c2)cc(OC)c1OC,i,35,i,i,nt,i
CCCCN=C(N)NC(=O)OCc1ccccc1,nt,i,i,nt,nt,nt
CCN1C(=S)N[C@@H](c2cccs2)C(C(=O)OC)=C1C,i,35,i,i,i,i
CS(=O)(=O)Nc1ccc(C2=NN(C(=O)c3cccc(F)c3)C(c3cccs3)C2)cc1 (stereo not drawn),i,i,i,i,5.4,i
SMILES,SKN-1 inh,GC-B act,NPR1 activator,MT1-MMP act inh,Bfl-1 A1 inh,Tb MetRS inh
N/C(=N\OC(=O)COc1ccc(Cl)cc1)c1cccnc1,37,i,i,i,i,i
O=C(OC1CCOC1=O)C1CCN(S(=O)(=O)c2ccccc2)CC1 (stereo not drawn),i,i,i,i,i,i
Cc1cccc(NC(=O)c2ccc3c(c2)C(=O)N(c2ccccc2C)C3=O)n1,43,i,i,i,i,i
CCOc1cc(CNCCSc2nnnn2C)cc(Br)c1OCc1ccc(F)cc1,68,i,i,i,i,i
O=C(c1ccc(Cl)cc1)C1CCN(c2ncnc3sccc23)CC1,nt,i,i,nt,nt,nt
O=C1CC(c2ccc3c(c2)OCO3)N=C2N(Cc3ccc4c(c3)OCO4)C/C(=C/c3ccccc3)N12 (stereo not drawn),nt,i,i,nt,nt,nt
O=C(NCCN1C(=O)C2C3C=CC(C3)C2C1=O)Nc1ccccc1O (stereo not drawn),38,i,i,i,i,i
COC(=O)CSc1nc2ccc(C)cc2cc1C#N,i,i,i,i,i,i
COC(=O)C1=C(CN2CCSCC2)NC(=O)NC1c1cc(C)ccc1C (stereo not drawn),37,i,i,i,i,i
O=C(NCCO)[C@H](Cc1ccccc1)NC1(C(=O)NCCc2c[nH]c3ccccc23)CCCCC1,nt,i,i,nt,nt,nt
Cc1nc(SCc2nc3c([N+](=O)[O-])cccc3[nH]2)c2oc3ccccc3c2n1,i,nt,nt,i,17,i
COc1ccc(CSc2nnc(SCc3ccccc3)s2)cc1,nt,i,i,nt,nt,nt
O=C(Nc1nc2c(Br)cc(Br)cc2c(=O)s1)c1ccco1,i,35,78,i,i,i
COc1ccc2c(c1)c(C(O)CN1CCN(Cc3ccc4c(c3)OCO4)CC1)c(C)n2C (stereo not drawn),44,i,i,i,i,i
CC(C)(C)[C@H](N)C(=O)N[C@H]1CCC2C3CC=C4C[C@@H](O)CC[C@]4(C)C3CC[C@@]21C (stereo partly drawn),i,i,i,i,11.4,i
C=CC[N+]1(CC#CCOC(c2ccccc2)c2ccccc2)CCOCC1,i,i,i,i,i,i
Cc1c(NC(=O)/C(C#N)=C/c2ccc(-c3ccc(Cl)c(Cl)c3)o2)c(=O)n(-c2ccccc2)n1C,46.0,i,i,i,i,i
Cn1ncc(C#N)c1/N=C/N1CCCCC1,i,i,i,i,i,i
Cc1ccc(N=Cc2cc(Cc3ccccc3Cl)cc([N+](=O)[O-])c2O)c(O)c1,i,nt,nt,i,i,i
CCOC(=O)C1=C(N)Oc2cc(O)ccc2C1c1ccc(Br)cc1 (stereo not drawn),i,i,53,i,i,i
COc1cccc(-n2c(SCC(N)=O)nnc2-c2c[nH]c3ccccc23)c1,i,i,i,i,i,11
CNC(=S)NNC(=O)c1cccn(Cc2ccc(Cl)cc2Cl)c1=O,nt,i,i,nt,i,nt
Cc1ccc(S(=O)(=O)N(CCc2ccccc2)CC(=O)N2CCOCC2)cc1,nt,i,i,nt,nt,nt
COC(=O)C1C2CC3c4[nH]c5cc(OC)ccc5c4CCN3CC2CC(OC(=O)CC(C)=O)C1OC (stereo not drawn),47.2,i,i,i,nt,i
CC(=O)OC12CCCN(C1)/C(=C/c1cccnc1)C2 (stereo not drawn),nt,i,i,nt,nt,nt
